Source: ChEMBL document CHEMBL4049434, “Radiolabeled Dibenzodiazepinone-Type Antagonists Give Evidence of Dualsteric Binding at the M2 Muscarinic Acetylcholine Receptor” (J Med Chem, 2017)
Blank lines part the entries; values can stand above or below the molecule they belong to. Active and inactive are the calls of the source. The calls are words filed in the database; no cut-off is given here.

Legend:
[1] = target: T1, Muscarinic acetylcholine receptor M2 (Homo sapiens, UniProt P08172); assay: Binding affinity to human muscarinic acetylcholine receptor M2 expressed in live adherent CHOK9 cells assessed as saturation binding after 2 hrs by liquid scintillation counting assay
T1 sequence (P08172 whole entry): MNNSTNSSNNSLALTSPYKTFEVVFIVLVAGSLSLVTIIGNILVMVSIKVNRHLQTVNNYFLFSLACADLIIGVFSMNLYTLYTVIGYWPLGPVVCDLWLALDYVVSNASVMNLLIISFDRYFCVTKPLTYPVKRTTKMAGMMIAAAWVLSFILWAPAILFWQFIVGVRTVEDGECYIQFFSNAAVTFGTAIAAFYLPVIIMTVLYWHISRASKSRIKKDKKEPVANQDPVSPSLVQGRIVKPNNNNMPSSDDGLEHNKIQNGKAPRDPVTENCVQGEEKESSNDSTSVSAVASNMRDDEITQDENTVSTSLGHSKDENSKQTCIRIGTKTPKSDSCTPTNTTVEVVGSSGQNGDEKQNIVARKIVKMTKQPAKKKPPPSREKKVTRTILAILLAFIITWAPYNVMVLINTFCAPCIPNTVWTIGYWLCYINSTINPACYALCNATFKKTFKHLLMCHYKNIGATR

[2] = target: T1, Muscarinic acetylcholine receptor M2; assay: (§1) Binding affinity to human muscarinic acetylcholine receptor M2 expressed in live adherent CHOK9 cells after 2 hrs by liquid scintillation counting assay; type: cell-based
How it was run: (§2)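 Live adherent CHO-hM2 cells in L15 medium with 1% BSA, 23 ± 1 °C, 2 h incubation. Competition at 2 nM radioligand; additional 4, 8, 15 and 30 nM in W84 experiments. […] Saturation data fitted one-site; competition by four-parameter logistic fits; at least three experiments in triplicate.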

[3] = target: T1, Muscarinic acetylcholine receptor M2; assay: Displacement of [3H]NMS from human muscarinic acetylcholine receptor M2 expressed in CHOK9 cells after 3 hrs by liquid scintillation counting assay; type: cell-based
[4] = target: T1, Muscarinic acetylcholine receptor M2; assay: Ratio of binding affinity to human muscarinic acetylcholine receptor M2 expressed in CHOK9 cells assessed as dissociation rate constant to binding affinity to human muscarinic acetylcholine receptor M2 expressed in CHOK9 cells assessed as association rate constant; type: cell-based
[5] = target: T1, Muscarinic acetylcholine receptor M2; assay: Displacement of [3H]NMS from human muscarinic acetylcholine receptor M2
How it was run: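 Competition binding at intact adherent CHO-K9 cells stably expressing human M2R. Cells were incubated with [3H]NMS 0.2 nM (final) and competitor for 3 h at 23 ± 1 °C in Leibovitz L-15 medium with 1% BSA. […] Curves were fitted by four-parameter logistic fits. Replicates: 3 to 9 independent experiments, each in triplicate.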

[6] = target: T1, Muscarinic acetylcholine receptor M2; assay: Displacement of [3H]UR-AP060 from human muscarinic acetylcholine receptor M2 expressed in CHOK9 cell homogenate after 3 hrs by liquid scintillation counting assay
[7] = target: T1, Muscarinic acetylcholine receptor M2; assay: Displacement of [3H]UNSW-MK259 from human muscarinic acetylcholine receptor M2 expressed in CHOK9 cells after 3 hrs by liquid scintillation counting assay; type: cell-based
[8] = target: T2, Muscarinic acetylcholine receptor M2 (Homo sapiens) (UniProt P08172); assay: (§3) Competitive antagonist activity at human muscarinic acetylcholine receptor M2 expressed in HEK293 cells coexpressing HA tagged Galpha-protein qi5 assessed as inhibition of 10 uM carbachol-induced IP1 accumulation preincubated for 30 mins followed by carbachol addition measured after 1 hr by HTRF assay; type: functional, cell-based
T2 sequence (whole entry): T1 sequence (P08172 whole entry)
How it was run: (§4)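 HEK-293 transiently cotransfected with human M2R and Gαqi5-HA. Cells preincubated 30 min with antagonist, then carbachol added (final 0.1, 0.3, 1 or 10 μM), 1 h at 37 °C. IP1 detected by HTRF (620/670 nm emission, 330 nm excitation). At least four independent experiments, each in duplicate.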

[9] = target: T1, Muscarinic acetylcholine receptor M2; assay: as §3; type: functional, cell-based
How it was run: as §4

[10] = target: T2, Muscarinic acetylcholine receptor M2 (Homo sapiens); assay: as §3, with “1” for “10”; type: functional, cell-based
How it was run: as §4

[11] = target: T1, Muscarinic acetylcholine receptor M2; assay: as §3, with “1” for “10”; type: functional, cell-based
How it was run: as §4

[12] = target: T2, Muscarinic acetylcholine receptor M2 (Homo sapiens); assay: Agonist activity at human muscarinic acetylcholine receptor M2 expressed in HEK293 cells coexpressing HA tagged Galpha-protein qi5 assessed as induction of IP1 accumulation measured after 1 hr by HTRF assay; type: functional, cell-based
How it was run: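 HEK-293 transiently cotransfected with human M2R and Gαqi5-HA, seeded 24 h before assay (10000 cells/well). Compounds in stimulation buffer (1 pM–100 μM final) 1 h at 37 °C; IP1 read by HTRF (620/670 nm, excitation 330 nm) after 60 min with detection reagents at rt. Duplicate, three experiments, carbachol as reference.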

[13] = target: T2, Muscarinic acetylcholine receptor M2 (Homo sapiens); assay: as §3, with “0.1” for “10”; type: functional, cell-based
How it was run: as §4

[14] = target: T1, Muscarinic acetylcholine receptor M2; assay: as §3, with “0.1” for “10”; type: functional, cell-based
How it was run: as §4

[15] = target: T2, Muscarinic acetylcholine receptor M2 (Homo sapiens); assay: Binding affinity to human muscarinic acetylcholine receptor M2 expressed in CHOK9 cells assessed as dissociation rate constant after 105 mins by liquid scintillation counting assay; type: cell-based; settings: tested as the 3H-labelled form
[16] = target: T2, Muscarinic acetylcholine receptor M2 (Homo sapiens); assay: as §1; type: cell-based; settings: tested as the 3H-labelled form
How it was run: as §2

[17] = target: T2, Muscarinic acetylcholine receptor M2 (Homo sapiens); assay: Binding affinity to human muscarinic acetylcholine receptor M2 expressed in CHOK9 cells assessed as association rate constant incubated up to 140 mins by liquid scintillation counting assay; type: cell-based; settings: tested as the 3H-labelled form
[18] = target: T2, Muscarinic acetylcholine receptor M2 (Homo sapiens); assay: Binding affinity to human muscarinic acetylcholine receptor M2 expressed in CHOK9 cells assessed as dissociation half life after 105 mins by liquid scintillation counting assay; type: cell-based; settings: tested as the 3H-labelled form
[19] = target: T2, Muscarinic acetylcholine receptor M2 (Homo sapiens); assay: Binding affinity to human muscarinic acetylcholine receptor M2 expressed in live adherent CHOK9 cells at Kd in presence of 500-fold excess atropine after 2 hrs by liquid scintillation counting assay relative to control; type: cell-based; settings: tested as the 3H-labelled form
How it was run: as §2

[20] = Chemical stability of the compound in PBS buffer at pH 7.4 after 48 hrs by HPLC analysis; type: physicochemical; settings: pH 7.4, 48 h
How it was run: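 Compound at 100 μM final (from 10 mM stock) in PBS pH 7.4 at 22 ± 1 °C; samples taken at 0, 24 and 48 h, mixed with acetonitrile/1% aq TFA 2:8, analysed by RP-HPLC at 220 nm.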

[21] = target: T2, Muscarinic acetylcholine receptor M2 (Homo sapiens); assay: Antagonist activity at human muscarinic acetylcholine receptor M2 expressed in HEK293 cells coexpressing HA tagged Galpha-protein qi5 assessed as inhibition of 0.3 uM carbachol-induced IP1 accumulation preincubated for 30 mins followed by carbachol addition measured after 1 hr by HTRF assay; type: functional, cell-based
How it was run: as §4

[22] = target: T1, Muscarinic acetylcholine receptor M2; assay: Displacement of [3H]Dimethyl-W84 from human muscarinic acetylcholine receptor M2 expressed in CHO cells after 2 hrs; type: cell-based
[23] = target: T1, Muscarinic acetylcholine receptor M2; assay: Displacement of [3H]NMS from human muscarinic acetylcholine receptor M2 expressed in CHO cells after 2 hrs; type: cell-based

Kd [1]: 0.00087 µM
Kd [2]: 0.00087 µM
Ki ([3]; read-out: Ki): 0.00076 µM
Kd [4]: 0.0007 µM
SMILES: [3H]CC([3H])C(=O)NCCNC(=O)CCc1cn(CCCCC2CCN(CC(=O)N3c4ccccc4NC(=O)c4ccccc43)CC2)cn1 (stereo unspecified)

SMILES: O=C1CCCN1CC#CCN1CCCC1 [OXOTREMORINE]
Ki [5]: 0.251 to 10 µM
Ki [6]: 10 µM
Ki [7]: 0.148 µM

inhibition [8]: Dose-dependent effect
IC50 [9]: 0.355 µM
inhibition [10]: Dose-dependent effect
IC50 [11]: 0.0851 µM
Activity [12]: inactive
inhibition [13]: Dose-dependent effect
IC50 [14]: 0.0339 µM
K [15]: 0.0091 min⁻¹
Bmax (disintegrations/minute) [16]: 780
Ki [6]: 0.0102 µM
Ki ([3]; read-out: pKi (converted)): 0.000759 µM
K [17]: 217000 M⁻¹ s⁻¹
T1/2 [18]: 1.18 h
Activity [19]: < 5%
Stability [20]: Stable
inhibition [21]: Dose-dependent effect
pKb [21]: 7.53
Ki [7]: 0.0011 µM
SMILES: CCC(=O)NCCNC(=O)CCc1cn(CCCCC2CCN(CC(=O)N3c4ccccc4NC(=O)c4ccccc43)CC2)cn1

Ki [22]: 0.0316 µM
Ki [23]: 0.0316 µM
Ki [6]: 1.07 µM
Kb ([6]; read-out: pA2 (converted)): 0.263 µM
Ki [7]: 0.0398 µM
Kb ([7]; read-out: pA2 (converted)): 0.155 µM
SMILES: C[N+](C)(CCCCCC[N+](C)(C)CCCN1C(=O)c2ccccc2C1=O)CCCN1C(=O)c2ccccc2C1=O
